ChEMBL document CHEMBL1926550, “Synthesis and antibacterial activity of naphthyridone derivatives containing mono/difluoro-methyloxime pyrrolidine scaffolds” (2012)
In brackets after ≈: the same amount, converted by molar mass.

Experiments:
Type in all cases: functional
Staphylococcus aureus [1] = test: Antibacterial activity against methicillin-resistant Staphylococcus aureus 10-2 infected KM mouse systemic infection model assessed as decrease in mouse mortality administered orally twice after 1 and 4 hrs post infection measured up to 7 days; details: 10-2, po
How it was run: (§1)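 Strains grown on MH agar at 35 °C for 18 h, suspended in gastric mucin. Male KM mice (19–21 g), groups of 10, infected intraperitoneally with 0.5 mL at 5–10× MLD. Four oral dose levels per drug at 1 and 4 h post infection. Mortality followed 7 days; ED50 with 95% confidence limits by Bliss method.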

Enterococcus faecalis [2] = test: Antibacterial activity against Enterococcus faecalis 09-2 after 18 hrs by two fold serial dilution method; details: 09-2, 18 h
How it was run: (§2)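 Agar two-fold serial dilution in melted Mueller-Hinton agar, final concentrations 128 down to 0.008 μg/mL. Plates inoculated with 10⁴ cfu and incubated at 35 °C for 18 h. MIC taken as the lowest concentration giving no visible growth on the plate.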

[3] = system: Staphylococcus epidermidis; test: Antibacterial activity against methicillin-sensitive Staphylococcus epidermidis 10-1 after 18 hrs by two fold serial dilution method; details: 10-1, 18 h; how it was run: as §2
Klebsiella pneumoniae [4] = test: Antibacterial activity against Klebsiella pneumoniae 10-3 infected KM mouse systemic infection model assessed as decrease in mouse mortality administered orally twice after 1 and 4 hrs post infection measured up to 7 days; details: 10-3, po; how it was run: as §1
Klebsiella pneumoniae [5] = test: Antibacterial activity against Klebsiella pneumoniae 09-2 after 18 hrs by two fold serial dilution method; details: 09-2, 18 h; how it was run: as §2
[6] = system: Staphylococcus epidermidis; test: Antibacterial activity against methicillin-sensitive Staphylococcus epidermidis 10-2 after 18 hrs by two fold serial dilution method; details: 10-2, 18 h; how it was run: as §2
Klebsiella pneumoniae [7] = test: Antibacterial activity against Klebsiella pneumoniae 10-1 after 18 hrs by two fold serial dilution method; details: 10-1, 18 h; how it was run: as §2
Escherichia coli [8] = test: Antibacterial activity against Escherichia coli 09-3 after 18 hrs by two fold serial dilution method; details: 09-3, 18 h; how it was run: as §2
[9] = system: Staphylococcus epidermidis; test: Antibacterial activity against methicillin-resistant Staphylococcus epidermidis 10-1 after 18 hrs by two fold serial dilution method; details: 10-1, 18 h
How it was run: (§3)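 Agar two-fold serial dilution in melted Mueller-Hinton agar, 128 to 0.008 μg/mL. Plates inoculated with 10⁴ cfu, incubated 35 °C for 18 h. MIC taken as lowest concentration giving no visible growth on the plate.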

Enterococcus faecium [10] = test: Antibacterial activity against Enterococcus faecium 09-4 after 18 hrs by two fold serial dilution method; details: 09-4, 18 h; how it was run: as §2
[11] = system: Staphylococcus epidermidis; test: Antibacterial activity against methicillin-resistant Staphylococcus epidermidis 10-4 infected KM mouse systemic infection model assessed as decrease in mouse mortality administered orally twice after 1 and 4 hrs post infection measured up to 7 days; details: 10-4, po; how it was run: as §1
Enterococcus faecium [12] = test: Antibacterial activity against Enterococcus faecium 09-6 after 18 hrs by two fold serial dilution method; details: 09-6, 18 h; how it was run: as §2
Staphylococcus aureus [13] = test: Antibacterial activity against methicillin-sensitive Staphylococcus aureus 10-1 after 18 hrs by two fold serial dilution method; details: 10-1, 18 h; how it was run: as §2
Staphylococcus aureus [14] = test: Antibacterial activity against methicillin-sensitive Staphylococcus aureus 10-5 after 18 hrs by two fold serial dilution method; details: 10-5, 18 h; how it was run: as §2
Streptococcus pneumoniae = test: Antibacterial activity against Streptococcus pneumoniae 10-1 after 18 hrs by two fold serial dilution method; details: 10-1, 18 h; how it was run: as §2
Staphylococcus aureus [15] = test: Antibacterial activity against methicillin-resistant Staphylococcus aureus 10-3 after 18 hrs by two fold serial dilution method; details: 10-3, 18 h; how it was run: as §3
Pseudomonas aeruginosa [16] = test: Antibacterial activity against Pseudomonas aeruginosa 10-1 infected KM mouse systemic infection model assessed as decrease in mouse mortality administered orally twice after 1 and 4 hrs post infection measured up to 7 days; details: 10-1, po; how it was run: as §1
Enterococcus faecium [17] = test: Antibacterial activity against Enterococcus faecium 09-1 after 18 hrs by two fold serial dilution method; details: 09-1, 18 h; how it was run: as §2
Pseudomonas aeruginosa [18] = test: Antibacterial activity against Pseudomonas aeruginosa 10-1 after 18 hrs by two fold serial dilution method; details: 10-1, 18 h; how it was run: as §2
Pseudomonas aeruginosa [19] = test: Antibacterial activity against Pseudomonas aeruginosa 10-2 after 18 hrs by two fold serial dilution method; details: 10-2, 18 h; how it was run: as §2
[20] = system: Staphylococcus epidermidis; test: Antibacterial activity against methicillin-resistant Staphylococcus epidermidis 10-2 after 18 hrs by two fold serial dilution method; details: 10-2, 18 h; how it was run: as §3
Klebsiella pneumoniae [21] = test: Antibacterial activity against Klebsiella pneumoniae 10-3 after 18 hrs by two fold serial dilution method; details: 10-3, 18 h; how it was run: as §2
Staphylococcus aureus [22] = test: Antibacterial activity against methicillin-sensitive Staphylococcus aureus 10-4 after 18 hrs by two fold serial dilution method; details: 10-4, 18 h; how it was run: as §2
Enterococcus faecalis [23] = test: Antibacterial activity against Enterococcus faecalis 09-1 after 18 hrs by two fold serial dilution method; details: 09-1, 18 h; how it was run: as §2
[24] = system: Staphylococcus epidermidis; test: Antibacterial activity against methicillin-resistant Staphylococcus epidermidis 10-4 after 18 hrs by two fold serial dilution method; details: 10-4, 18 h; how it was run: as §3
Staphylococcus aureus [25] = test: Antibacterial activity against methicillin-resistant Staphylococcus aureus 10-1 after 18 hrs by two fold serial dilution method; details: 10-1, 18 h; how it was run: as §3
Staphylococcus aureus [26] = test: Antibacterial activity against methicillin-resistant Staphylococcus aureus 10-4 after 18 hrs by two fold serial dilution method; details: 10-4, 18 h; how it was run: as §3
Enterococcus faecium [27] = test: Antibacterial activity against Enterococcus faecium 09-5 after 18 hrs by two fold serial dilution method; details: 09-5, 18 h; how it was run: as §2
Staphylococcus aureus [28] = test: Antibacterial activity against Staphylococcus aureus ATCC 25923 after 18 hrs by two fold serial dilution method; details: ATCC 25923, 18 h; how it was run: as §2
Staphylococcus aureus [29] = test: Antibacterial activity against methicillin-sensitive Staphylococcus aureus 10-2 after 18 hrs by two fold serial dilution method; details: 10-2, 18 h; how it was run: as §2
Escherichia coli [30] = test: Antibacterial activity against Escherichia coli 10-2 infected KM mouse systemic infection model assessed as decrease in mouse mortality administered orally twice after 1 and 4 hrs post infection measured up to 7 days; details: 10-2, po; how it was run: as §1
Staphylococcus aureus [31] = test: Antibacterial activity against methicillin-sensitive Staphylococcus aureus 10-3 after 18 hrs by two fold serial dilution method; details: 10-3, 18 h; how it was run: as §2
Enterococcus faecium [32] = test: Antibacterial activity against Enterococcus faecium 09-2 after 18 hrs by two fold serial dilution method; details: 09-2, 18 h; how it was run: as §2
Enterococcus faecium [33] = test: Antibacterial activity against Enterococcus faecium 09-3 after 18 hrs by two fold serial dilution method; details: 09-3, 18 h; how it was run: as §2
Pseudomonas aeruginosa [34] = test: Antibacterial activity against Pseudomonas aeruginosa ATCC 27853 after 18 hrs by two fold serial dilution method; details: ATCC 27853, 18 h; how it was run: as §2
Escherichia coli [35] = test: Antibacterial activity against Escherichia coli 09-1 after 18 hrs by two fold serial dilution method; details: 09-1, 18 h; how it was run: as §2
Pseudomonas aeruginosa [36] = test: Antibacterial activity against Pseudomonas aeruginosa 10-3 after 18 hrs by two fold serial dilution method; details: 10-3, 18 h; how it was run: as §2
Escherichia coli [37] = test: Antibacterial activity against Escherichia coli 09-2 after 18 hrs by two fold serial dilution method; details: 09-2, 18 h; how it was run: as §2
Staphylococcus aureus [38] = test: Antibacterial activity against methicillin-sensitive Staphylococcus aureus 10-6 after 18 hrs by two fold serial dilution method; details: 10-6, 18 h; how it was run: as §2
Escherichia coli [39] = test: Antibacterial activity against Escherichia coli 10-2 after 18 hrs by two fold serial dilution method; details: 10-2, 18 h; how it was run: as §2
Escherichia coli [40] = test: Antibacterial activity against Escherichia coli 10-3 after 18 hrs by two fold serial dilution method; details: 10-3, 18 h; how it was run: as §2
Staphylococcus aureus [41] = test: Antibacterial activity against methicillin-resistant Staphylococcus aureus 10-2 after 18 hrs by two fold serial dilution method; details: 10-2, 18 h; how it was run: as §3
Escherichia coli [42] = test: Antibacterial activity against Escherichia coli ATCC 25922 after 18 hrs by two fold serial dilution method; details: ATCC 25922, 18 h; how it was run: as §2
Escherichia coli [43] = test: Antibacterial activity against Escherichia coli 10-1 after 18 hrs by two fold serial dilution method; details: 10-1, 18 h; how it was run: as §2

Compound | MIC (Enterococcus faecalis [2]) [µg/mL] | MIC [3] [µg/mL] | MIC (Klebsiella pneumoniae [5]) [µg/mL] | MIC [6] [µg/mL] | MIC (Klebsiella pneumoniae [7]) [µg/mL] | MIC (Escherichia coli [8]) [µg/mL] | MIC [9] [µg/mL] | MIC (Enterococcus faecium [10]) [µg/mL] | MIC (Enterococcus faecium [12]) [µg/mL] | MIC (Staphylococcus aureus [13]) [µg/mL] | MIC (Staphylococcus aureus [14]) [µg/mL] | MIC (Streptococcus pneumoniae) [µg/mL] | MIC (Staphylococcus aureus [15]) [µg/mL] | MIC (Enterococcus faecium [17]) [µg/mL] | MIC (Pseudomonas aeruginosa [18]) [µg/mL] | MIC (Pseudomonas aeruginosa [19]) [µg/mL] | MIC [20] [µg/mL] | MIC (Klebsiella pneumoniae [21]) [µg/mL] | MIC (Staphylococcus aureus [22]) [µg/mL] | MIC (Enterococcus faecalis [23]) [µg/mL] | other results
O=C(O)c1cn(C2CC2)c2cc(N3CCNCC3)c(F)cc2c1=O [CIPROFLOXACIN] | 64 (≈ 193 µM) | 8 (≈ 24.1 µM) | 32 (≈ 96.6 µM) | 64 (≈ 193 µM) | 0.06 (≈ 0.181 µM) | 64 (≈ 193 µM) | 16 (≈ 48.3 µM) | 0.5 (≈ 1.51 µM) | 0.5 (≈ 1.51 µM) | 0.015 (≈ 0.0453 µM) | 0.03 (≈ 0.0905 µM) | 0.03 (≈ 0.0905 µM) | > 128 | > 128 | 0.06 (≈ 0.181 µM) | > 128 | 8 (≈ 24.1 µM) | 0.25 (≈ 0.754 µM) | 0.06 (≈ 0.181 µM) | 64 (≈ 193 µM) | ED50 (Staphylococcus aureus [1]): 15.9 mg/kg; ED50 (Klebsiella pneumoniae [4]): 87.5 mg/kg; ED50 [11]: 24.5 mg/kg; ED50 (Pseudomonas aeruginosa [16]): 111 mg/kg; MIC [24]: 8 µg/mL (≈ 24.1 µM); MIC (Staphylococcus aureus [25]): > 128 µg/mL; MIC (Staphylococcus aureus [26]): > 128 µg/mL; MIC (Enterococcus faecium [27]): 64 µg/mL (≈ 193 µM); MIC (Staphylococcus aureus [28]): 0.25 µg/mL (≈ 0.754 µM); MIC (Staphylococcus aureus [29]): 64 µg/mL (≈ 193 µM); ED50 (Escherichia coli [30]): 4 mg/kg; MIC (Staphylococcus aureus [31]): 0.06 µg/mL (≈ 0.181 µM); MIC (Enterococcus faecium [32]): > 128 µg/mL; MIC (Enterococcus faecium [33]): 128 µg/mL (≈ 386 µM)
CC1(CN)CN(c2ccc3c(=O)c(C(=O)O)cn(C4CC4)c3n2)C/C1=N\OCF (racemic) | 0.015 (≈ 0.0372 µM) | 4 (≈ 9.92 µM) | > 128 | 64 (≈ 159 µM) | 0.25 (≈ 0.62 µM) | > 128 | 4 (≈ 9.92 µM) | 0.5 (≈ 1.24 µM) | 0.5 (≈ 1.24 µM) | 0.5 (≈ 1.24 µM) | 0.03 (≈ 0.0744 µM) | 0.015 (≈ 0.0372 µM) | 128 (≈ 317 µM) | 32 (≈ 79.3 µM) | 0.5 (≈ 1.24 µM) | 64 (≈ 159 µM) | 8 (≈ 19.8 µM) | 2 (≈ 4.96 µM) | 0.015 (≈ 0.0372 µM) | 32 (≈ 79.3 µM) | MIC (Pseudomonas aeruginosa [34]): 1 µg/mL (≈ 2.48 µM); MIC (Escherichia coli [35]): > 128 µg/mL; MIC (Pseudomonas aeruginosa [36]): 8 µg/mL (≈ 19.8 µM); MIC (Escherichia coli [37]): > 128 µg/mL; MIC (Staphylococcus aureus [38]): 0.03 µg/mL (≈ 0.0744 µM); MIC (Escherichia coli [39]): 1 µg/mL (≈ 2.48 µM); MIC (Escherichia coli [40]): 128 µg/mL (≈ 317 µM); MIC (Staphylococcus aureus [25]): 128 µg/mL (≈ 317 µM); MIC (Staphylococcus aureus [26]): 128 µg/mL (≈ 317 µM); MIC (Enterococcus faecium [27]): 32 µg/mL (≈ 79.3 µM); MIC (Staphylococcus aureus [41]): 8 µg/mL (≈ 19.8 µM); MIC (Escherichia coli [42]): 0.015 µg/mL (≈ 0.0372 µM); MIC (Staphylococcus aureus [28]): 0.03 µg/mL (≈ 0.0744 µM); MIC (Staphylococcus aureus [29]): 32 µg/mL (≈ 79.3 µM); MIC (Staphylococcus aureus [31]): 0.015 µg/mL (≈ 0.0372 µM); MIC (Enterococcus faecium [32]): 32 µg/mL (≈ 79.3 µM); MIC (Enterococcus faecium [33]): 2 µg/mL (≈ 4.96 µM); MIC (Escherichia coli [43]): > 128 µg/mL
